Published values of several laboratories.
Protocols differ between the studies behind these lines.
Target: Amine oxidase [flavin-containing] B (MAOB, Homo sapiens, UniProt P27338)
Observed: enzyme activity
Mode: inhibitor
One construct used (P27338 1-520): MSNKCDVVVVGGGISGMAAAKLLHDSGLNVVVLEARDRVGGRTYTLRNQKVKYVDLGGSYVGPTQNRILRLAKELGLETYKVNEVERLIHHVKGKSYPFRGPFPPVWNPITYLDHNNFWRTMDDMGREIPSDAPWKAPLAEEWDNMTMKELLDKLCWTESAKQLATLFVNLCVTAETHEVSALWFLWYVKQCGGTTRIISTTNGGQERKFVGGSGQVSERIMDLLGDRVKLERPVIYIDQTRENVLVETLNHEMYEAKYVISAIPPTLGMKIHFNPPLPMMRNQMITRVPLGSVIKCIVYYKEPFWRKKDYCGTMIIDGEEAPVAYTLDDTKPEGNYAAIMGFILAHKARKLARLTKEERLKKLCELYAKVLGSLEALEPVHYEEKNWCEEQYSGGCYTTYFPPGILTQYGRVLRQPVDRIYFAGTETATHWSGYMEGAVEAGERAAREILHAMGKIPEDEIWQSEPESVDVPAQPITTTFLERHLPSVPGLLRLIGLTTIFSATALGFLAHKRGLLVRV

SMILES	technique	IC50
O=c1cc(-c2ccc(O)cc2)oc2c([C@@H]3O[C@H](CO)[C@@H](O)[C@H](O)[C@H]3O)c(O)c([C@@H]3O[C@H](CO)[C@@H](O)[C@H](O)[C@H]3O)c(O)c12		43.3 µM
COC(=O)c1ccc(C(=O)OC)c(NC(=O)c2cc(Cl)ccc2O)c1		> 1 µM
COc1ccc(/C=C/C(=O)N2CCc3ccccc3C2)cc1OC	fluorescence	0.73 µM
c1ccc(Nc2nccc(-c3ccco3)n2)cc1	fluorescence	0.51 µM
O=C1C[C@@H](c2cc(O)cc(O)c2)Oc2cc(O)ccc21		12.1 µM
COc1cc(/C=C/C(=O)N2CCc3ccccc3C2)ccc1OCc1ccccc1	fluorescence	3.1 µM
Nc1nn(-c2ccccc2)nc1C(=O)O	fluorescence	> 10 µM
COc1cc(/C=C/C(=O)N2CCC(Cc3ccccc3)CC2)ccc1OCc1ccccc1	fluorescence	3.8 µM
CCn1c(-c2nc3cc(C(=O)N4CCC[C@@H](N)C4)cc(OC)c3n2C)cc2cccnc21		25.1 µM
C#CCOc1ccc(/C=C/C(=O)N2CCc3ccccc3C2)cc1OC	fluorescence	0.54 µM
CSc1ccc(CNc2nc3ccccc3n3cnnc23)cc1	fluorescence	0.25 µM
O=C1c2c(O)cc(O)cc2O[C@H](c2ccc(O)cc2)[C@H]1O		68.1 µM
Cn1c(=O)[nH]c(=O)n2c(CC(=O)Nc3cccc4ccccc34)cnc12	fluorescence	8.7 µM
O=c1cc(-c2ccc(O)cc2)oc2cc(O)c([C@@H]3O[C@H](CO)[C@@H](O)[C@H](O)[C@H]3O)c(O)c12		23.2 µM
c1ccc(Nc2nccc(-c3cccnc3)n2)cc1	fluorescence	0.4 µM
O=C(Nc1ccc(Br)cc1)c1cc(Cl)ccc1O		0.139 µM
